Measurements as given in ChEMBL document CHEMBL3232759, “Hepatoprotective effects of triterpenoids from Ganoderma cochlear” (J Nat Prod, 2014).

Experiments:
[1] = tested on: HepG2; experiment: Hepatoprotective activity against H2O2-induced human HepG2 cells assessed as reduction in ALT level at 29.95 uM after 24 hrs (reference value: 23.22 +/- 1.22 U/L); format: functional
How it was run: (§1)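 HepG2 cells in log phase seeded at 1 × 10^4 cells/well and held 24 h at 37 °C. Exposed to 3.2 mM H2O2 for 2 h at 37 °C, then to test compound in medium with DMSO for 24 h. ALT or AST read directly in the supernatant. Controls: DMSO-only cells and H2O2-only model. Test concentrations kept within each compound's MTT-determined maximum nontoxic level. Mean ± SD, n = 3; paired-sample test.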

[2] = Cytotoxicity against human HepG2 cells after 96 hrs by MTT assay; format: cell-based; conditions: read-out: MTD
How it was run: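 HepG2 cells seeded at 1 × 10^4 cells/well in MEM + 10% FBS, 24 h at 37 °C. Compounds diluted from DMSO stocks into MEM with 2% FBS (6.25, 12.5, 25, 50, 100, 200, 400 μM), DMSO kept below 1% (v/v). Added to monolayer; MTT read at OD570 after 96 h. % inhibition vs DMSO control; maximum nontoxic concentration determined.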

[3] = tested on: HepG2; experiment: Hepatoprotective activity against H2O2-induced human HepG2 cells assessed as reduction in ALT level at 14.98 uM after 24 hrs (reference value: 23.22 +/- 1.22 U/L); format: functional; how it was run: as §1
[4] = tested on: HepG2; experiment: Hepatoprotective activity against H2O2-induced human HepG2 cells assessed as reduction in AST level at 14.98 uM after 24 hrs (reference value: 32.36 +/- 0.79 U/L); format: functional; how it was run: as §1
[5] = tested on: HepG2; experiment: Hepatoprotective activity against H2O2-induced human HepG2 cells assessed as reduction in AST level at 29.95 uM after 24 hrs (reference value: 32.36 +/- 0.79 U/L); format: functional; how it was run: as §1
[6] = tested on: HepG2; experiment: Hepatoprotective activity against H2O2-induced human HepG2 cells assessed as reduction in AST level at 59.90 uM after 24 hrs (reference value: 32.36 +/- 0.79 U/L); format: functional; how it was run: as §1
[7] = tested on: HepG2; experiment: Hepatoprotective activity against H2O2-induced human HepG2 cells assessed as reduction in ALT level at 59.90 uM after 24 hrs (reference value: 23.22 +/- 1.22 U/L); format: functional; how it was run: as §1
[8] = tested on: HepG2; experiment: Hepatoprotective activity against H2O2-induced human HepG2 cells assessed as reduction in ALT level at 65.70 uM after 24 hrs (reference value: 23.22 +/- 1.22 U/L); format: functional; how it was run: as §1
[9] = tested on: HepG2; experiment: Hepatoprotective activity against H2O2-induced human HepG2 cells assessed as reduction in ALT level at 16.43 uM after 24 hrs (reference value: 23.22 +/- 1.22 U/L); format: functional; how it was run: as §1
[10] = tested on: HepG2; experiment: Hepatoprotective activity against H2O2-induced human HepG2 cells assessed as reduction in AST level at 16.43 uM after 24 hrs (reference value: 32.36 +/- 0.79 U/L); format: functional; how it was run: as §1
[11] = tested on: HepG2; experiment: Hepatoprotective activity against H2O2-induced human HepG2 cells assessed as reduction in AST level at 32.85 uM after 24 hrs (reference value: 32.36 +/- 0.79 U/L); format: functional; how it was run: as §1
[12] = tested on: HepG2; experiment: Hepatoprotective activity against H2O2-induced human HepG2 cells assessed as reduction in ALT level at 32.85 uM after 24 hrs (reference value: 23.22 +/- 1.22 U/L); format: functional; how it was run: as §1
[13] = tested on: HepG2; experiment: Hepatoprotective activity against H2O2-induced human HepG2 cells assessed as reduction in AST level at 65.70 uM after 24 hrs (reference value: 32.36 +/- 0.79 U/L); format: functional; how it was run: as §1
[14] = tested on: HepG2; experiment: Hepatoprotective activity against H2O2-induced human HepG2 cells assessed as reduction in AST level at 4.60 uM after 24 hrs (reference value: 32.36 +/- 0.79 U/L); format: functional; how it was run: as §1
[15] = tested on: HepG2; experiment: Hepatoprotective activity against H2O2-induced human HepG2 cells assessed as reduction in ALT level at 18.40 uM after 24 hrs (reference value: 23.22 +/- 1.22 U/L); format: functional; how it was run: as §1
[16] = tested on: HepG2; experiment: Hepatoprotective activity against H2O2-induced human HepG2 cells assessed as reduction in AST level at 18.40 uM after 24 hrs (reference value: 32.36 +/- 0.79 U/L); format: functional; how it was run: as §1
[17] = tested on: HepG2; experiment: Hepatoprotective activity against H2O2-induced human HepG2 cells assessed as reduction in ALT level at 9.20 uM after 24 hrs (reference value: 23.22 +/- 1.22 U/L); format: functional; how it was run: as §1
[18] = tested on: HepG2; experiment: Hepatoprotective activity against H2O2-induced human HepG2 cells assessed as reduction in AST level at 9.20 uM after 24 hrs (reference value: 32.36 +/- 0.79 U/L); format: functional; how it was run: as §1
[19] = tested on: HepG2; experiment: Hepatoprotective activity against H2O2-induced human HepG2 cells assessed as reduction in ALT level at 4.60 uM after 24 hrs (reference value: 23.22 +/- 1.22 U/L); format: functional; how it was run: as §1
[20] = tested on: HepG2; experiment: Hepatoprotective activity against H2O2-induced human HepG2 cells assessed as reduction in AST level at 7.75 uM after 24 hrs (reference value: 32.36 +/- 0.79 U/L); format: functional; how it was run: as §1
[21] = tested on: HepG2; experiment: Hepatoprotective activity against H2O2-induced human HepG2 cells assessed as reduction in ALT level at 7.75 uM after 24 hrs (reference value: 23.22 +/- 1.22 U/L); format: functional; how it was run: as §1
[22] = tested on: HepG2; experiment: Hepatoprotective activity against H2O2-induced human HepG2 cells assessed as reduction in AST level at 3.88 uM after 24 hrs (reference value: 32.36 +/- 0.79 U/L); format: functional; how it was run: as §1
[23] = tested on: HepG2; experiment: Hepatoprotective activity against H2O2-induced human HepG2 cells assessed as reduction in AST level at 15.5 uM after 24 hrs (reference value: 32.36 +/- 0.79 U/L); format: functional; how it was run: as §1
[24] = tested on: HepG2; experiment: Hepatoprotective activity against H2O2-induced human HepG2 cells assessed as reduction in ALT level at 15.5 uM after 24 hrs (reference value: 23.22 +/- 1.22 U/L); format: functional; how it was run: as §1
[25] = tested on: HepG2; experiment: Hepatoprotective activity against H2O2-induced human HepG2 cells assessed as reduction in ALT level at 3.88 uM after 24 hrs (reference value: 23.22 +/- 1.22 U/L); format: functional; how it was run: as §1

C=C(C)[C@@H]1C[C@H](O)C2=C(C(=O)C[C@]3(C)[C@@H]([C@H](C)CCC(=O)OC)CC[C@@]23C)[C@@]1(C)CCC(=O)OC
Activity [1]: 18.51 U/L
MNTC at 96 h [2]: 59.9 µM
Activity [3]: 19.32 U/L
Activity [4]: 28.28 U/L
Activity [5]: 26.77 U/L
Activity [6]: 22.11 U/L
Activity [7]: 17.81 U/L

C[C@H]1C(=O)CC[C@@H]2[C@]1(C)CC[C@H]1[C@@]2(C)CC[C@@]2(C)[C@@H]3CC(C)(C)CC[C@]3(C)CC[C@]12C [FRIEDELINE]
Activity [8]: 16.06 U/L
MNTC at 96 h [2]: 15 µM
Activity [9]: 18.92 U/L
Activity [10]: 29.45 U/L
Activity [11]: 25.43 U/L
Activity [12]: 18.27 U/L
Activity [13]: 19.09 U/L

CC(C)=CC[C@H](O)[C@@H](C)[C@H]1CC[C@@]2(C)C3=CC[C@H]4C(C)(C)[C@@H](O)CC[C@]4(C)C3=CC[C@]12C
MNTC at 96 h [2]: 150 µM

C=C(C)[C@@H]1C[C@H](O)C2=C(C(=O)C[C@]3(C)[C@@H]([C@H](C)CCC(=O)O)CC[C@@]23C)[C@@]1(C)CCC(=O)O
Activity [14]: 30.38 U/L
MNTC at 96 h [2]: 65.7 µM
Activity [15]: 20.84 U/L
Activity [16]: 20.66 U/L
Activity [17]: 20.2 U/L
Activity [18]: 23.8 U/L
Activity [19]: 19.61 U/L

C=C(C)[C@@H]1C[C@@H]2O[C@@]1(CCC(=O)O)CC1=C2[C@]2(C)CC[C@H]([C@H](C)CCC(=O)OC)[C@@]2(C)CC1=O
MNTC at 96 h [2]: 74.6 µM

C=C(C)[C@@H]1C[C@H](O)C2=C(C(=O)C[C@]3(C)[C@@H]([C@H](C)CCC(=O)O)CC[C@@]23C)[C@@]1(C)CCC(=O)OC
MNTC at 96 h [2]: 18.4 µM
Activity [20]: 26.54 U/L
Activity [21]: 19.32 U/L
Activity [22]: 28.23 U/L
Activity [23]: 26.19 U/L
Activity [24]: 19.73 U/L
Activity [25]: 21.01 U/L

C=C(C)[C@@H]1C[C@H](O)C2=C(C(=O)C[C@]3(C)[C@@H]([C@H](C)CCC(=O)OC)CC[C@@]23C)[C@@]1(C)CCC(=O)O
MNTC at 96 h [2]: 15.5 µM
